Activity calls are given as the source filed them. The rule behind the calls is not given here. Starred links: 1 amine or outer side, 2 acyl side, 3 side chain; linkers in the order of their positions; H or OH if unused. Positions of bridges follow the written chain, without caps; N, C: chain ends. Non-standard residues stand in square brackets, D forms with d. Residues, ends and D or L forms follow the SMILES beside them. Chains are numbered I, II in the order given. Gly(N-CH2CH2C6H4-4Cl) = O=C(O)CNCCc1ccc(Cl)cc1; Gly(N-piperonyl) = O=C(O)CNCc1ccc2c(c1)OCO2; Gly(Nα-4-Cl-benzyl) = O=C(O)CNCc1ccc(Cl)cc1; N(4-MeOBn)Gly = COc1ccc(CNCC(=O)O)cc1; X3 = CC(c1ccccc1)N(CC(=O)[*:2])[*:1]; Gly(NCH2CH2Ph) = O=C(O)CNCCc1ccccc1; Gly(N-(CH2)3OMe) = COCCCNCC(=O)O; Nrpe = C[C@@H](NCC(=O)O)c1ccccc1; Gly(N-propargyl) = C#CCNCC(=O)O; Gly(N-cPent) = O=C(O)CNC1CCCC1

The subject of the assay is HCC4017. Kind of assay: Cytotoxicity against human HCC4017 cells assessed as reduction in cell viability at 20 uM after 24 hrs by MTS assay. It is filed as functional, cell-based. The gist of the method:
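HCC4017 cells (RPMI, 5% FBS) and HBEC-3KT normal lung cells (KSFM with recombinant human EGF and bovine pituitary extract) were plated at 10 000 cells/well in triplicate and left to adhere overnight. They were exposed to 1 or 20 μM compound for 24 h. MTS reagent was then added for 2 h and absorbance read at 490 nm. Viability is % of untreated control wells.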
Consider `COc1ccc(CN(CC(=O)N(CC(=O)N[C@@H](CCCCN)C(=O)N[C@H](CCCCN)C(=O)N[C@@H](CCSC)C(=O)NCCCC[C@H](NC(=O)[C@H](CCSC)NC(=O)[C@@H](CCCCN)NC(=O)[C@H](CCCCN)NC(=O)CN(Cc2ccc3c(c2)OCO3)C(=O)CN(Cc2ccc(OC)cc2)C(=O)CN(C(=O)CN(Cc2ccc3c(c2)OCO3)C(=O)CN[C@H](C)c2ccccc2)[C@H](C)c2ccccc2)C(N)=O)Cc2ccc3c(c2)OCO3)C(=O)CN(C(=O)CN(Cc2ccc3c(c2)OCO3)C(=O)CN[C@H](C)c2ccccc2)[C@H](C)c2ccccc2)cc1` (I: H-[Nrpe][Gly(N-piperonyl)][Nrpe][N(4-MeOBn)Gly][Gly(N-piperonyl)]K[dK]MK-NH2 / II: H-[Nrpe][Gly(N-piperonyl)][Nrpe][N(4-MeOBn)Gly][Gly(N-piperonyl)]K[dK]M; amide I:9-II:C), for which the outcome was Active. On to `COc1ccc(CN(CC(=O)NC(C)C(=O)NC(CCCCN)C(=O)NC(CCCCN)C(=O)NC(CCSC)C(=O)NCCCCC(NC(=O)C(CCSC)NC(=O)C(CCCCN)NC(=O)C(CCCCN)NC(=O)C(C)NC(=O)CN(Cc2ccc(OC)cc2)C(=O)CN(C(=O)CN(Cc2ccc3c(c2)OCO3)C(=O)CNC(C)c2ccccc2)C(C)c2ccccc2)C(N)=O)C(=O)CN(C(=O)CN(Cc2ccc3c(c2)OCO3)C(=O)CNC(C)c2ccccc2)C(C)c2ccccc2)cc1` (stereo not drawn) (I: H-[X3][Gly(N-piperonyl)][X3][N(4-MeOBn)Gly]AKKMK-NH2 / II: H-[X3][Gly(N-piperonyl)][X3][N(4-MeOBn)Gly]AKKM; amide I:9-II:C; configuration not given here), for which the result was Active. Take `COc1ccc(CN(CC(=O)NC(CC(=O)O)C(=O)NC(CCCCN)C(=O)NC(CCCCN)C(=O)NC(CCSC)C(=O)NCCCCC(NC(=O)C(CCSC)NC(=O)C(CCCCN)NC(=O)C(CCCCN)NC(=O)C(CC(=O)O)NC(=O)CN(Cc2ccc(OC)cc2)C(=O)CN(C(=O)CN(Cc2ccc3c(c2)OCO3)C(=O)CNC(C)c2ccccc2)C(C)c2ccccc2)C(N)=O)C(=O)CN(C(=O)CN(Cc2ccc3c(c2)OCO3)C(=O)CNC(C)c2ccccc2)C(C)c2ccccc2)cc1` (stereo not drawn) (I: H-[X3][Gly(N-piperonyl)][X3][N(4-MeOBn)Gly]DKKMK-NH2 / II: H-[X3][Gly(N-piperonyl)][X3][N(4-MeOBn)Gly]DKKM; amide I:9-II:C; configuration not given here): the outcome was inactive. For `COc1ccc(CN(CC(=O)NC(CC(C)C)C(=O)NC(CCCCN)C(=O)NC(CCCCN)C(=O)NC(CCSC)C(=O)NCCCCC(NC(=O)C(CCSC)NC(=O)C(CCCCN)NC(=O)C(CCCCN)NC(=O)C(CC(C)C)NC(=O)CN(Cc2ccc(OC)cc2)C(=O)CN(C(=O)CN(Cc2ccc3c(c2)OCO3)C(=O)CNC(C)c2ccccc2)C(C)c2ccccc2)C(N)=O)C(=O)CN(C(=O)CN(Cc2ccc3c(c2)OCO3)C(=O)CNC(C)c2ccccc2)C(C)c2ccccc2)cc1` (stereo not drawn) (I: H-[X3][Gly(N-piperonyl)][X3][N(4-MeOBn)Gly]LKKMK-NH2 / II: H-[X3][Gly(N-piperonyl)][X3][N(4-MeOBn)Gly]LKKM; amide I:9-II:C; configuration not given here), the result was Active. The result for `COc1ccc(CN(CC(=O)N2CCCC2C(=O)NC(CCCCN)C(=O)NC(CCCCN)C(=O)NC(CCSC)C(=O)NCCCCC(NC(=O)C(CCSC)NC(=O)C(CCCCN)NC(=O)C(CCCCN)NC(=O)C2CCCN2C(=O)CN(Cc2ccc(OC)cc2)C(=O)CN(C(=O)CN(Cc2ccc3c(c2)OCO3)C(=O)CNC(C)c2ccccc2)C(C)c2ccccc2)C(N)=O)C(=O)CN(C(=O)CN(Cc2ccc3c(c2)OCO3)C(=O)CNC(C)c2ccccc2)C(C)c2ccccc2)cc1` (stereo not drawn) (I: H-[X3][Gly(N-piperonyl)][X3][N(4-MeOBn)Gly]PKKMK-NH2 / II: H-[X3][Gly(N-piperonyl)][X3][N(4-MeOBn)Gly]PKKM; amide I:9-II:C; configuration not given here) reads “Active”; that for `COc1ccc(CN(CC(=O)NC(C(=O)NC(CCCCN)C(=O)NC(CCCCN)C(=O)NC(CCSC)C(=O)NCCCCC(NC(=O)C(CCSC)NC(=O)C(CCCCN)NC(=O)C(CCCCN)NC(=O)C(NC(=O)CN(Cc2ccc(OC)cc2)C(=O)CN(C(=O)CN(Cc2ccc3c(c2)OCO3)C(=O)CNC(C)c2ccccc2)C(C)c2ccccc2)C(C)C)C(N)=O)C(C)C)C(=O)CN(C(=O)CN(Cc2ccc3c(c2)OCO3)C(=O)CNC(C)c2ccccc2)C(C)c2ccccc2)cc1` (stereo not drawn) (I: H-[X3][Gly(N-piperonyl)][X3][N(4-MeOBn)Gly]VKKMK-NH2 / II: H-[X3][Gly(N-piperonyl)][X3][N(4-MeOBn)Gly]VKKM; amide I:9-II:C; configuration not given here), “Active”; that for `COc1ccc(CN(CC(=O)NC(Cc2ccc(O)cc2)C(=O)NC(CCCCN)C(=O)NC(CCCCN)C(=O)NC(CCSC)C(=O)NCCCCC(NC(=O)C(CCSC)NC(=O)C(CCCCN)NC(=O)C(CCCCN)NC(=O)C(Cc2ccc(O)cc2)NC(=O)CN(Cc2ccc(OC)cc2)C(=O)CN(C(=O)CN(Cc2ccc3c(c2)OCO3)C(=O)CNC(C)c2ccccc2)C(C)c2ccccc2)C(N)=O)C(=O)CN(C(=O)CN(Cc2ccc3c(c2)OCO3)C(=O)CNC(C)c2ccccc2)C(C)c2ccccc2)cc1` (stereo not drawn) (I: H-[X3][Gly(N-piperonyl)][X3][N(4-MeOBn)Gly]YKKMK-NH2 / II: H-[X3][Gly(N-piperonyl)][X3][N(4-MeOBn)Gly]YKKM; amide I:9-II:C; configuration not given here), “Active”. The result for `COCCCN(CC(=O)NC(CCCCN)C(=O)NC(CCCCN)C(=O)NC(CCSC)C(=O)NCCCCC(NC(=O)C(CCSC)NC(=O)C(CCCCN)NC(=O)C(CCCCN)NC(=O)CN(CCCOC)C(=O)CN(Cc1ccc(OC)cc1)C(=O)CN(C(=O)CN(Cc1ccc2c(c1)OCO2)C(=O)CNC(C)c1ccccc1)C(C)c1ccccc1)C(N)=O)C(=O)CN(Cc1ccc(OC)cc1)C(=O)CN(C(=O)CN(Cc1ccc2c(c1)OCO2)C(=O)CNC(C)c1ccccc1)C(C)c1ccccc1` (stereo not drawn) (I: H-[X3][Gly(N-piperonyl)][X3][N(4-MeOBn)Gly][Gly(N-(CH2)3OMe)]KKMK-NH2 / II: H-[X3][Gly(N-piperonyl)][X3][N(4-MeOBn)Gly][Gly(N-(CH2)3OMe)]KKM; amide I:9-II:C; configuration not given here) reads “Active”; that for `COc1ccc(CN(CC(=O)N(CCc2ccc(Cl)cc2)CC(=O)NC(CCCCN)C(=O)NC(CCCCN)C(=O)NC(CCSC)C(=O)NCCCCC(NC(=O)C(CCSC)NC(=O)C(CCCCN)NC(=O)C(CCCCN)NC(=O)CN(CCc2ccc(Cl)cc2)C(=O)CN(Cc2ccc(OC)cc2)C(=O)CN(C(=O)CN(Cc2ccc3c(c2)OCO3)C(=O)CNC(C)c2ccccc2)C(C)c2ccccc2)C(N)=O)C(=O)CN(C(=O)CN(Cc2ccc3c(c2)OCO3)C(=O)CNC(C)c2ccccc2)C(C)c2ccccc2)cc1` (stereo not drawn) (I: H-[X3][Gly(N-piperonyl)][X3][N(4-MeOBn)Gly][Gly(N-CH2CH2C6H4-4Cl)]KKMK-NH2 / II: H-[X3][Gly(N-piperonyl)][X3][N(4-MeOBn)Gly][Gly(N-CH2CH2C6H4-4Cl)]KKM; amide I:9-II:C; configuration not given here), “Active”; that for `COc1ccc(CN(CC(=O)N(CC(=O)NC(CCCCN)C(=O)NC(CCCCN)C(=O)NC(CCSC)C(=O)NCCCCC(NC(=O)C(CCSC)NC(=O)C(CCCCN)NC(=O)C(CCCCN)NC(=O)CN(C(=O)CN(Cc2ccc(OC)cc2)C(=O)CN(C(=O)CN(Cc2ccc3c(c2)OCO3)C(=O)CNC(C)c2ccccc2)C(C)c2ccccc2)C2CCCC2)C(N)=O)C2CCCC2)C(=O)CN(C(=O)CN(Cc2ccc3c(c2)OCO3)C(=O)CNC(C)c2ccccc2)C(C)c2ccccc2)cc1` (stereo not drawn) (I: H-[X3][Gly(N-piperonyl)][X3][N(4-MeOBn)Gly][Gly(N-cPent)]KKMK-NH2 / II: H-[X3][Gly(N-piperonyl)][X3][N(4-MeOBn)Gly][Gly(N-cPent)]KKM; amide I:9-II:C; configuration not given here), “Active”. The result for `C#CCN(CC(=O)NC(CCCCN)C(=O)NC(CCCCN)C(=O)NC(CCSC)C(=O)NCCCCC(NC(=O)C(CCSC)NC(=O)C(CCCCN)NC(=O)C(CCCCN)NC(=O)CN(CC#C)C(=O)CN(Cc1ccc(OC)cc1)C(=O)CN(C(=O)CN(Cc1ccc2c(c1)OCO2)C(=O)CNC(C)c1ccccc1)C(C)c1ccccc1)C(N)=O)C(=O)CN(Cc1ccc(OC)cc1)C(=O)CN(C(=O)CN(Cc1ccc2c(c1)OCO2)C(=O)CNC(C)c1ccccc1)C(C)c1ccccc1` (stereo not drawn) (I: H-[X3][Gly(N-piperonyl)][X3][N(4-MeOBn)Gly][Gly(N-propargyl)]KKMK-NH2 / II: H-[X3][Gly(N-piperonyl)][X3][N(4-MeOBn)Gly][Gly(N-propargyl)]KKM; amide I:9-II:C; configuration not given here) reads “Active”; that for `COc1ccc(CN(CC(=O)N(CCc2ccccc2)CC(=O)NC(CCCCN)C(=O)NC(CCCCN)C(=O)NC(CCSC)C(=O)NCCCCC(NC(=O)C(CCSC)NC(=O)C(CCCCN)NC(=O)C(CCCCN)NC(=O)CN(CCc2ccccc2)C(=O)CN(Cc2ccc(OC)cc2)C(=O)CN(C(=O)CN(Cc2ccc3c(c2)OCO3)C(=O)CNC(C)c2ccccc2)C(C)c2ccccc2)C(N)=O)C(=O)CN(C(=O)CN(Cc2ccc3c(c2)OCO3)C(=O)CNC(C)c2ccccc2)C(C)c2ccccc2)cc1` (stereo not drawn) (I: H-[X3][Gly(N-piperonyl)][X3][N(4-MeOBn)Gly][Gly(NCH2CH2Ph)]KKMK-NH2 / II: H-[X3][Gly(N-piperonyl)][X3][N(4-MeOBn)Gly][Gly(NCH2CH2Ph)]KKM; amide I:9-II:C; configuration not given here), “Active”. For the compound `COc1ccc(CN(CC(=O)N(CC(=O)NC(CCCCN)C(=O)NC(CCCCN)C(=O)NC(CCSC)C(=O)NCCCCC(NC(=O)C(CCSC)NC(=O)C(CCCCN)NC(=O)C(CCCCN)NC(=O)CN(Cc2ccc(Cl)cc2)C(=O)CN(Cc2ccc(OC)cc2)C(=O)CN(C(=O)CN(Cc2ccc3c(c2)OCO3)C(=O)CNC(C)c2ccccc2)C(C)c2ccccc2)C(N)=O)Cc2ccc(Cl)cc2)C(=O)CN(C(=O)CN(Cc2ccc3c(c2)OCO3)C(=O)CNC(C)c2ccccc2)C(C)c2ccccc2)cc1` (stereo not drawn) (I: H-[X3][Gly(N-piperonyl)][X3][N(4-MeOBn)Gly][Gly(Nα-4-Cl-benzyl)]KKMK-NH2 / II: H-[X3][Gly(N-piperonyl)][X3][N(4-MeOBn)Gly][Gly(Nα-4-Cl-benzyl)]KKM; amide I:9-II:C; configuration not given here), the outcome was Active.

For the origin of these results see ChEMBL document CHEMBL4257452, “A mini-library system to investigate non-essential residues of lipid-phosphatidylserine (PS) binding peptide-peptoid hybrid PPS1” (Medchemcomm, 2017).
